Measurements taken from ChEMBL document CHEMBL1152865, “Synthesis and antimycobacterial activities of novel 6-nitroquinolone-3-carboxylic acids” (Eur J Med Chem, 2009).
Converted amounts (≈) assume the structure as drawn.

tested on: Mycobacterium tuberculosis; experiment: Antibacterial activity against multidrug-resistant Mycobacterium tuberculosis by agar dilution method; type: functional
In short: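 Agar dilution in Middlebrook 7H11 agar supplemented with OADC, following an approach similar to NCCLS guidance. MIC determined in duplicate.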

Question: With `O=C(O)c1cn(C2CC2)c2cc(N3CCN(C(=O)C4COc5ccccc5O4)CC3)c([N+](=O)[O-])cc2c1=O` (stereo not given) as the molecule, how does the MIC read?
Answer: 6.01 µM (≈ 3.13 µg/mL)

Question: `CC1CN(c2cc3c(cc2[N+](=O)[O-])c(=O)c(C(=O)O)cn3C2CC2)CC(C)O1` (stereo not given) was tested. Which MIC did it give?
Answer: 4.03 µM (≈ 1.56 µg/mL)

Question: For `O=C(O)c1cn(C2CC2)c2cc(N3CCN(Cc4ccc5c(c4)OCO5)CC3)c([N+](=O)[O-])cc2c1=O`, which MIC is on record?
Answer: 0.16 µM (≈ 0.0788 µg/mL)

Question: How did the MIC turn out when `CC(C)(C)NC(=O)C1c2ccccc2CCN1c1cc2c(cc1[N+](=O)[O-])c(=O)c(C(=O)O)cn2C1CC1` (stereo not given) was run?
Answer: 1.55 µM (≈ 0.782 µg/mL)

Question: How did the MIC turn out when `Cc1onc(-c2c(F)cccc2F)c1C(=O)N1CCN(c2cc3c(cc2[N+](=O)[O-])c(=O)c(C(=O)O)cn3C(C)(C)C)CC1` was run?
Answer: 0.65 µM (≈ 0.387 µg/mL)

Question: How did the MIC turn out when `CC1CN(c2cc3c(cc2[N+](=O)[O-])c(=O)c(C(=O)O)cn3-c2ccc(F)cc2)CC(C)O1` (stereo not given) was run?
Answer: 1.77 µM (≈ 0.781 µg/mL)

Question: How did the MIC turn out when `CCN(CC)C(=O)C1CCCN(c2cc3c(cc2[N+](=O)[O-])c(=O)c(C(=O)O)cn3C2CC2)C1` (stereo not given) was run?
Answer: 3.42 µM (≈ 1.56 µg/mL)

Question: With `O=C(O)c1cn2c(n1)CN(c1cc3c(cc1[N+](=O)[O-])c(=O)c(C(=O)O)cn3C1CC1)CC2` as the molecule, how does the MIC read?
Answer: 0.43 µM (≈ 0.189 µg/mL)

Question: For `O=C(O)c1cn(-c2ccc(F)cc2)c2cc(N3CCN(Cc4ccc5c(c4)OCO5)CC3)c([N+](=O)[O-])cc2c1=O`, which MIC is on record?
Answer: 0.71 µM (≈ 0.388 µg/mL)

Question: How did the MIC turn out when `O=C(O)c1cn(-c2ccc(F)cc2)c2cc(N3CCN(C(=O)C4COc5ccccc5O4)CC3)c([N+](=O)[O-])cc2c1=O` (stereo not given) was run?
Answer: 0.68 µM (≈ 0.391 µg/mL)

Question: With `CN1CCN(c2cc3c(cc2[N+](=O)[O-])c(=O)c(C(=O)O)cn3C2CC2)CC1c1ccccc1` (stereo not given) as the molecule, how does the MIC read?
Answer: 0.2 µM (≈ 0.0897 µg/mL)

Question: Which MIC does the source give for `O=C(O)c1cn(C2CC2)c2cc(N3CCC(N4CCCCC4)CC3)c([N+](=O)[O-])cc2c1=O` here?
Answer: 0.43 µM (≈ 0.189 µg/mL)

Question: `O=C(O)c1cn(C2CC2)c2cc(N3CCN(C(=O)c4ccco4)CC3)c([N+](=O)[O-])cc2c1=O` was tested. Which MIC did it give?
Answer: 0.34 µM (≈ 0.154 µg/mL)

Question: How did the MIC turn out when `O=C(O)c1cn(C2CC2)c2cc(N3CCC4(CC3)OCCO4)c([N+](=O)[O-])cc2c1=O` was run?
Answer: 1.88 µM (≈ 0.781 µg/mL)

Question: Which MIC does the source give for `O=C(O)c1cn(C2CC2)c2cc(N3CCC(n4c(=O)[nH]c5cc(Cl)ccc54)CC3)c([N+](=O)[O-])cc2c1=O` here?
Answer: 2.97 µM (≈ 1.56 µg/mL)

Question: Which MIC does the source give for `Cc1onc(-c2c(F)cccc2F)c1C(=O)N1CCN(c2cc3c(cc2[N+](=O)[O-])c(=O)c(C(=O)O)cn3C2CC2)CC1` here?
Answer: 2.69 µM (≈ 1.56 µg/mL)

Question: For `COc1c(N2CCNC(C)C2)c(F)cc2c(=O)c(C(=O)O)cn(C3CC3)c12` (stereo not given) [GATIFLOXACIN], which MIC is on record?
Answer: 8.34 µM (≈ 3.13 µg/mL)

Question: For `NNC(=O)c1ccncc1` [ISONIAZID], which MIC is on record?
Answer: 45.6 µM (≈ 6.25 µg/mL)

Question: For `CC(C)(C)n1cc(C(=O)O)c(=O)c2cc([N+](=O)[O-])c(N3CCN(Cc4ccc5c(c4)OCO5)CC3)cc21`, which MIC is on record?
Answer: 1.53 µM (≈ 0.778 µg/mL)

Question: For `O=C(O)c1cn(C2CC2)c2cc(N3CCC(O)(c4ccc(Cl)cc4)CC3)c([N+](=O)[O-])cc2c1=O`, which MIC is on record?
Answer: 0.39 µM (≈ 0.189 µg/mL)
